Test results as given in paper PMC6893110 (Molecular imaging and biology, 2020).
Values belong to the molecule of their own block, whether it stands above or below them.

How the values were obtained:
[1] = system: MCF7 tumor xenografts; assay: PET imaging of [^124I]IPAG in MCF7 tumor-bearing mice; type: in vivo, athymic nude mice
Outline: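 Female athymic nude mice (n=5) carried estradiol-supported s.c. MCF7 xenografts on the right forelimb (100–300 mm³). They got 0.1% KI i.p. 1 h before i.v. tracer (200 μCi, 7.4 MBq, in 150 μL 0.5% ethanol/saline). Mice were anaesthetised with 2% isoflurane in air for 15 min and scanned by microPET at serial times up to 144 h post-injection. Images were read visually and tumor maximum pixel values recorded.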

[2] = system: MCF-7 tumor xenografts; assay: In vivo tracer dilution; design: species or system athymic nude mice; settings: for reduction of [^124I]IPAG tumor uptake: 100-fold excess of IPAG
Outline: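 MCF7-xenografted athymic nude mice (estradiol-supplemented, 100–300 mm³ tumors) got KI i.p. 1 h before i.v. co-injection. […] Mice were euthanised at 24, 48 or 72 h and organs weighed and gamma-counted. %ID/g was decay- and background-corrected.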

[3] = biological target: S1R (Homo sapiens, UniProt Q99720); type: binding
[4] = system: LNCaP tumors; assay: PET imaging blocking study in LNCaP tumor-bearing mice; type: in vivo, athymic nude mice; settings: 100-fold excess of cold IPAG co-injected with [^124I]IPAG
Outline: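 LNCaP cells (5×10^6 in 1:1 Matrigel/medium) were grown s.c. on the hind limb of athymic nude mice for 3–5 weeks. Mice got 0.1% KI i.p. 1 h before i.v. tracer (200 μCi in 150 μL 0.5% ethanol/saline) co-injected with 100-fold excess unlabeled IPAG. Under 2% isoflurane, mice were imaged by microPET at 4, 24 and 72 h. %ID/g came from regions of interest drawn on the PET images.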

[5] = Solubility of IPAG in assay media; type: physicochemical; settings: in both cell media and PBS
[6] = biological target: S1R; settings: read-out: Kd for S1R; binding to S1R; no reference given; cited from earlier work
[7] = system: MCF7 tumors; assay: Ex vivo biodistribution of [^124I]IPAG in MCF7 tumor-bearing mice; design: species or system athymic nude mice; settings: n = 5
Outline: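 Female athymic nude mice (6–8 wk) got s.c. 17β-estradiol pellets (0.75 mg) 72 h before s.c. forelimb implant of 1×10^7 MCF7 cells in 1:1 Matrigel/medium. Tumors were 100–300 mm³. Mice got 0.1% KI i.p. 1 h before i.v. tracer (20–30 μCi in 5% ethanol/0.9% saline) and were euthanised by CO₂ at 4, 24, 48 or 72 h. Organs were weighed and gamma-counted, with background and decay correction. Injected dose was taken from syringe activity before and after injection. Results are %ID/g, mean and SD.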

Sequence of S1R (Homo sapiens, UniProt Q99720) (Q99720 whole entry): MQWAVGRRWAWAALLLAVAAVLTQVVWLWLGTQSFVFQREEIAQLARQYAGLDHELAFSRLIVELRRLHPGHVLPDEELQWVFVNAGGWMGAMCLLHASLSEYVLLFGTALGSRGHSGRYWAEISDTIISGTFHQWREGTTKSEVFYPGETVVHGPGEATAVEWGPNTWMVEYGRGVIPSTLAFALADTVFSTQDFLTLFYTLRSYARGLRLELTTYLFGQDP

- clearance time from background organs ([1]; PET imaging, mice): around 24 h
- IC50 [3]: 4.7 to 14.1 nM
- inhibitory constants in vitro ([3]; competition against radioiodinated IPAG, sigma-1): nanomolar
- solubility [5]: poor solubility
SMILES: N=C(Nc1ccc(I)cc1)NC1C2CC3CC(C2)CC1C3 (stereo not shown) [IPAG, 1-(4-iodophenyl)-3-(2-adamantyl)guanidine]
- reduction of [^124I]IPAG tumor uptake ([2]; 24 h): 81.14%
- reduction of [^124I]IPAG tumor uptake ([2]; 48 h): 88.74%
- calculated %ID/g values (PET ROI) versus [^124I]IPAG alone [4]: significantly lower
- Kd [6]: 9 nM

SMILES: N=C(Nc1ccc([124I])cc1)NC1C2CC3CC(C2)CC1C3 (stereo not shown) [[^124I]IPAG, I-124 labeled 1-(4-iodophenyl)-3-(2-adamantyl)guanidine]
- uptake at extended time post injection (PET imaging) ([1]; 144 h post injection): ~ 0.17 % ID/g
- %ID/g uptake in MCF7 tumors ([7]; 4 h post i.v. injection): 1.53 ± 0.27 %ID/g
- %ID/g uptake in MCF7 tumors ([7]; 24 h post i.v. injection): 1.09 ± 0.24 %ID/g
- %ID/g uptake in MCF7 tumors ([7]; 48 h post i.v. injection): 0.94 ± 0.23 %ID/g

SMILES: O=C(CCCN1CCC(O)(c2ccc(Cl)cc2)CC1)c1ccc(F)cc1 [haloperidol]
- inhibition of [^124I]IPAG uptake in tumor ([2]; 3.5-fold excess of haloperidol i.v. with tracer, 72 h p.i.): about 3 fold
